Assay results collected from several papers.
Each line is one published result; the experiments were not run side by side.
Read-out: cell growth or viability

| SMILES | cell line | test | setting | quantity | value |
| --- | --- | --- | --- | --- | --- |
| COc1ccc(/C=C/c2coc3ccc(OC)cc3c2=O)cc1 | HSC-2 | MTT | 6.7 h | CC50 | 21000 nM |
| CC(C)Cc1nn(C)c(=O)c2c(SCCCO)n(Cc3ccc(Cl)nc3)cc12 | Raji | MTT | 96 h | EC50 | 1000 nM |
| FC1CCN(C2(CNCc3ccc(-c4ccccc4Cl)o3)COC2)C1 (stereo not shown) | U-87 MG |  | 30 µM, 48 h | viability | 45.4% |
| Cn1nnc2c(C(N)=O)ncn2c1=O | AGS |  |  | EC50 | 310000 nM |
| COc1ccc(NC(=O)c2c(Nc3ccccc3)sc(C#N)c2NC(=O)CNc2ccccc2[N+](=O)[O-])cc1 | HCT-116 | SRB | 10 nM, 48 h | viability | 90.4% |
| COc1ccc2occ(/C=C/c3ccc(O)cc3)c(=O)c2c1 | HSC-2 | MTT | 23 h | CC50 | < 390 nM |
| c1ccc(-c2ccc(CNCC3(N4CCCC4)COC3)o2)cc1 | U-87 MG |  | 30 µM, 48 h | viability | 0.534% |
| CCCCCCCCCCCCCCCCOP(=O)([O-])OCC[N+](C)(C)C | DH82 | MTS | 20 µM, 24 h | inhibition | 43.9% |
| COc1ccc(NC(=O)c2c(Nc3ccccc3)sc(C#N)c2NC(=O)CNc2ccc(C)cc2)cc1 | HCT-116 | SRB | 10 nM, 48 h | viability | 92.4% |
| COc1ccc2occ(/C=C/c3cc(OC)c(OC)c(OC)c3)c(=O)c2c1 | HSC-2 | MTT | 23 h | CC50 | 4200 nM |
| COc1ccc(NC(=O)c2c(Nc3ccccc3)sc(C(=O)NN=Cc3ccc(Cl)cc3)c2NC(C)=O)cc1 | HCT-116 | SRB | 10 µM, 48 h | viability | 61.3% |
| CC(C)Cc1nn(C)c(=O)c2c(SCCCO)n(Cc3cnc(Cl)c4ccccc34)cc12 | Raji | MTT | 96 h | EC50 | 60 nM |
| Cc1ccc(C(=O)NCc2ccsc2)cc1C#Cc1cn(C)c2ncnc(N)c12 | 32D |  |  | GI50 | 106 nM |
| CC#CC(=O)N1CC[C@@H](n2cc(-c3ccc(Oc4c(F)cccc4F)cc3)c3c(N)n[nH]c(=O)c32)C1 | DOHH-2 | ATP luminescence | 72 h | GI50 | 8580 nM |
| COc1ccc(-c2ccc(-c3ccc(C(=N)N)nc3)s2)cc1 | EKVX | SRB |  | GI50 | 1700 nM |
| CCn1c(=O)c(-c2cc(NC(=O)Nc3ccccc3)c(F)cc2Br)cc2cnc(NC)cc21 | 32D |  |  | GI50 | > 3000 nM |
| COc1ccc(NC(=O)c2c(Nc3ccccc3)sc(C(=O)NN=Cc3ccccc3)c2NC(C)=O)cc1 | HCT-116 | SRB | 1 µM, 48 h | viability | 77.3% |
| COc1cccc(Oc2ccccc2NC(=O)CNC(=O)c2cccc3ccccc23)c1 | EKVX | SRB | 48 h | GI50 | 1290 nM |
| CC(C)Cc1nn(C)c(=O)c2c(SCCCO)n(Cc3cc(NCCCCCN)nc4ccccc34)cc12 | Raji | MTT | 96 h | EC50 | 55 nM |
| Clc1ccccc1-c1ccc(CNCC2(N3CCCC3)COC2)o1 | U-87 MG |  | 30 µM, 48 h | viability | 63.6% |
| COc1ccc(NC(=O)c2c(Nc3ccccc3)sc(C#N)c2NC(=O)CNc2ccccc2Cl)cc1 | HCT-116 | SRB | 10 µM, 48 h | viability | 62.9% |
| C[C@@H]1[C@H](O)[C@@H](C)/C=C/C=C/C=C/C=C/C=C/C=C/C=C/[C@H](O[C@@H]2O[C@H](C)[C@@H](O)[C@H](N)[C@@H]2O)C[C@@H]2O[C@](O)(C[C@@H](O)C[C@@H](O)[C@H](O)CC[C@@H](O)C[C@@H](O)CC(=O)O[C@H]1C)C[C@H](O)[C@H]2C(=O)O | DH82 | MTS | 200 µM, 72 h | inhibition | 42% |
| COc1ccc(NC(=O)c2c(Nc3ccccc3)sc(C(=O)NN=Cc3ccc(C)cc3)c2NC(C)=O)cc1 | HCT-116 | SRB | 100 µM, 48 h | viability | 76.1% |
| Cc1ccc(C(=O)NCc2ccsc2)cc1C#Cc1cn(C2CCC2)c2ncnc(N)c12 | 32D |  |  | GI50 | > 1000 nM |
| COc1ccc(NC(=O)c2c(Nc3ccccc3)sc(C#N)c2NC(=O)CNc2ccccc2)cc1 | HCT-116 | SRB | 10 µM, 48 h | viability | 87.2% |
| CCOC(=O)c1c(C)ncn1CC(c1cn(C)c2ccc([N+](=O)[O-])cc12)c1cn(C)c2ccc([N+](=O)[O-])cc12 | DH82 | MTS | 20 µM, 24 h | inhibition | 20.5% |
| COc1ccc(C=NNC(=O)c2sc(Nc3ccccc3)c(C(=O)Nc3ccc(OC)cc3)c2NC(C)=O)cc1 | HCT-116 | SRB | 1 µM, 48 h | viability | 59.4% |
| COc1ccc(-c2ccc(-c3ccc(C(=N)N)nc3)s2)cc1Cl | EKVX | SRB |  | GI50 | 1790 nM |
